This note sets out measurements from ChEMBL document CHEMBL4823320, “SAR of novel benzothiazoles targeting an allosteric pocket of DENV and ZIKV NS2B/NS3 proteases” (Bioorg Med Chem, 2021).

The structures appear in SMILES notation. Active and inactive are the calls of the source. The calls are words filed in the database; no cut-off is given here.

Data set [1] addresses T1, Sortase A (Staphylococcus aureus) (UniProt Q9S446).
T1 sequence (whole entry): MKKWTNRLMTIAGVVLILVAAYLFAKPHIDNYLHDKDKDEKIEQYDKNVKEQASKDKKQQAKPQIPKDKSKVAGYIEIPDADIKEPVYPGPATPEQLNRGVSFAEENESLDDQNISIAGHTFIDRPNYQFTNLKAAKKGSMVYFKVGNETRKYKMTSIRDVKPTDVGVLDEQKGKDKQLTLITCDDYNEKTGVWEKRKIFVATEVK
As to the kind of experiment: Inhibition of staphylococcus aureus Sortase A protease assessed as residual enzyme activity at 20 uM by FRET assay relative to control. Summed up: (§1)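 Compound at 20 µM, read every 30 s for 10 min at 25 °C. Residual activity is relative to DMSO control; mean ± SD, ≥3 independent measurements.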

Data set [2] deals with T2, Genome polyprotein (dengue virus type 2, UniProt P29990). As to the kind of experiment: Inhibition of DENV2 NS2B-NS3 protease expressed in Escherichia coli BL21(DE3) using Boc-Gly-Arg-Arg-AMC as substrate by FRET assay. Summed up: (§2)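 Recombinant His-tagged NS2B/NS3 protease, expressed in E. coli BL21-Gold (DE3) (1 mM IPTG, 20 °C, 16 h) and purified by Ni affinity and size exclusion. Assayed in 50 mM Tris pH 9.0, 20% glycerol, 1 mM Chaps, with 100 μM Boc-Gly-Arg-Arg-AMC. Fluorescence read every 30 s for 10 min at 25 °C; inhibitor 0.01–100 μM. IC50 from a four-parameter fit of hydrolysis rate; ≥3 independent experiments.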

The nature of data set [3]: Chemical stability of compound in tris assay buffer at pH 9 measured after 20 hrs by HPLC/MS analysis. The data set is classed as physicochemical. As to conditions: pH 9, 20 h. Summed up:
(§3)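 Compound incubated in protease assay buffer (Tris pH 9.0) under simulated assay conditions and analysed by HPLC/MS after 15 min, 90 min and 20 h. Stability is the compound peak integral in the 210 nm UV trace as a proportion of the total integral.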

For the next data set, the target named is Nonstructural protein 3 (Zika virus, UniProt A0A024AXB9). As to the kind of experiment: Inhibition of ZIKV NS2B-NS3 protease expressed in Escherichia coli BL21(DE3) using Boc-Gly-Arg-Arg-AMC as substrate by FRET assay. Summed up:
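His-tagged ZIKV NS2B/NS3 protease in 50 mM Tris pH 9.0, 20% glycerol, 1 mM CHAPS with 100 µM Boc-Gly-Arg-Arg-AMC. Dilution series 0.01–100 µM, read every 30 s for 10 min at 25 °C. IC50 from a four-parameter fit of hydrolysis rate; mean ± SD of ≥3 independent measurements.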

Data set [4] is described as follows: Chemical stability of compound in cell culture conditions at pH 7.4 HEPES buffer measured after 90 mins by HPLC/MS analysis. The format is physicochemical. Particulars: read-out: Stabilty. Summed up: (§4)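 Compound incubated under simulated cell-assay conditions (HEPES pH 7.4) and analysed by HPLC/MS after 15 min, 90 min and 20 h. Stability is the compound peak integral in the 210 nm UV trace as a fraction of the total integral.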

Data set [5] in a line: Inhibition of DENV2 NS2B-NS3 protease T120A/N167Q mutant expressed in Escherichia coli BL21(DE3) using Boc-Gly-Arg-Arg-AMC as substrate by FRET assay. The arrangement: species or system dengue virus type 2. A digest of the protocol:
as §2

Another data set relates to Zika virus. The data set can be described thus: Antiviral activity against ZIKV H/PF/2013 infected in human Huh7 cells assessed as decrease in viral RNA expression at 10 uM measured up to 96 hrs by renilla luciferase assay. As to conditions: Huh-7, time hrs <=96. The data set is classed as functional, organism-based. A digest of the protocol:
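Huh7 cells electroporated with in vitro transcribed ZIKV H/PF/2013 subgenomic replicon RNA (Renilla luciferase, coelenterazine substrate). Compound at 10 µM or DMSO is added 4 h post-electroporation in medium with 15 mM HEPES and replenished at 48 h. Lysates are taken at 4, 24, 48, 72 and 96 h and normalized to the 4 h input value. Duplicate reads; mean ± SD, n = 3.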

A short description of data set [6]: Inhibition of Rhodesain (unknown origin) assessed as residual enzyme activity at 20 uM by FRET assay relative to control. Summed up:
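Compound at 20 µM, fluorescence read every 30 s for 10 min at 25 °C. Residual activity is relative to DMSO control; mean ± SD, ≥3 independent measurements.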

A short description of data set [7]: Chemical stability of compound in cell culture conditions at pH 7.4 HEPES buffer measured after 15 mins by HPLC/MS analysis. The format is physicochemical. Particulars: read-out: Stabilty. Summed up: as §4
The next data set relates to Huh-7. As to the kind of experiment: Cytotoxicity against human Huh-7 cells assessed as cell viability after 96 hrs by CellTiter-Glo Luminescent cell viability assay. The format is cell-based. As to conditions: huh-7, 96 h. A digest of the protocol:
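Huh7 cells seeded at 4×10^3 per well and treated one day later with 1.25–40 µM compound or DMSO for 96 h. ATP-based luminescent viability read-out, normalized to untreated cells.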

Data set [8] has as its target Urokinase-type plasminogen activator (Homo sapiens) (UniProt P00749). As to the kind of experiment: Inhibition of Urokinase plasminogen activator (unknown origin) assessed as residual enzyme activity at 20 uM by FRET assay relative to control. Summed up:
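Urokinase plasminogen activator in 50 mM Tris pH 7.4, 50 mM NaCl, 0.5 mM EDTA with 240 µM Z-Gly-Gly-Arg-AMC. Compound at 20 µM, read every 30 s for 10 min at 25 °C. Residual activity is relative to DMSO control; mean ± SD, ≥3 independent measurements.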

Data set [9] in a line: Chemical stability of compound in tris assay buffer at pH 9 measured after 90 mins by HPLC/MS analysis. Particulars: pH 9, 1.5 h. The format is physicochemical. Summed up:
as §3

Data set [10] concerns the target Chymotrypsin (Homo sapiens) (UniProt Q99895+P17538+P40313+Q6GPI1). As to the kind of experiment: Inhibition of Chymotrypsin (unknown origin) assessed as residual enzyme activity at 20 uM by FRET assay relative to control. The data set is classed as protein assay. Summed up:
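α-Chymotrypsin in 50 mM Tris pH 8.0, 100 mM NaCl with Succ-Leu-Tyr-AMC. Compound at 20 µM, read every 30 s for 10 min at 25 °C. Residual activity is relative to DMSO control; mean ± SD, ≥3 independent measurements.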

Data set [11] deals with Severe acute respiratory syndrome coronavirus 2. The data set can be described thus: Inhibition of SARS-CoV-2 Main protease assessed as residual enzyme activity at 20 uM by FRET assay relative to control. A digest of the protocol:
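Compound at 20 μM; fluorescence read every 30 s for 10 min at 25 °C. Residual activity expressed relative to DMSO control; mean of ≥3 independent measurements.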

Data set [12] has as its target T2, Genome polyprotein. The data set can be described thus: Binding affinity to DENV2 NS2B-NS3 protease by Dixon plot analysis. Summed up:
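Fluorogenic DENV2 NS2B/NS3 assay run in 50 mM Tris pH 9.0, 20% glycerol, 1 mM Chaps, with IC50 determined at several Boc-Gly-Arg-Arg-AMC concentrations (50–200 μM). Kinetic fluorescence read at 25 °C for 10 min. Mode of inhibition assessed and apparent Ki derived by Dixon plot analysis.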

The target in the next data set is Trypsin (Homo sapiens) (UniProt P07477+P07478+P35030). As to the kind of experiment: Inhibition of Trypsin (unknown origin) assessed as residual enzyme activity at 20 uM by FRET assay relative to control. The data set is classed as protein assay. A digest of the protocol:
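Trypsin in 50 mM Tris pH 8.0, 100 mM NaCl, 5 mM EDTA with 40 µM Z-Phe-Arg-AMC. Compound at 20 µM, read every 30 s for 10 min at 25 °C. Residual activity is relative to DMSO control; mean ± SD, ≥3 independent measurements.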

A short description of data set [13]: Chemical stability of compound in cell culture conditions at pH 7.4 HEPES buffer measured after 20 hrs by HPLC/MS analysis. The data set is classed as physicochemical. As to conditions: read-out: Stabilty. Summed up: as §4
Data set [14] deals with Prothrombin (Homo sapiens) (UniProt P00734). As to the kind of experiment: Inhibition of Thrombin (unknown origin) assessed as residual enzyme activity at 20 uM by FRET assay relative to control. A digest of the protocol: as §1
The subject of a further data set is dengue virus type 2. The data set can be described thus: Antiviral activity against DENV2 New Guinea C infected in human Huh7 cells assessed as decrease in viral RNA expression at 10 uM measured up to 72 hrs by firefly luciferase assay. The data set is classed as functional, organism-based. Particulars: Huh-7, time hrs <=72. A digest of the protocol:
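Huh7 cells electroporated with in vitro transcribed DENV2 NGC subgenomic replicon RNA (firefly luciferase), 4×10^6 cells per 10 µg RNA. Compound at 10 µM or DMSO is added 4 h post-electroporation in medium with 15 mM HEPES and replenished at 48 h. Lysates are taken at 4–96 h and replication is expressed relative to the 4 h input value. Duplicate luminometer reads; mean ± SD, n = 3.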

Data set [15] is described as follows: Chemical stability of compound in tris assay buffer at pH 9 measured after 15 mins by HPLC/MS analysis. The data set is classed as physicochemical. Particulars: pH 9, 0.25 h. A digest of the protocol: as §3

Consider `O=C(Nc1nc2cc(O)c(O)cc2s1)c1ccc(I)cc1`, for which the Activity in data set [1] is 74%; in [6], 77%; with Huh-7, “Non-Toxic”; in [8] it was 100%; in [10], 79%; in data set [11], 89%. The Activity at Trypsin (Homo sapiens) is 94%; in [14], 65%. For the same molecule, the IC50 on Genome polyprotein [2] turned out to be 4.38 µM; against Nonstructural protein 3 it was 0.67 µM; in data set [5], 8.01 µM. The Stabilty in data set [3], in [9] and in data set [15] was 83% in each case. Further, in data set [4], the remaining at 1.5 h came out at 95%. The result in the data set with Zika virus and with dengue virus type 2 was Active. Moreover, the remaining at 0.25 h in data set [7] is 95%. The molecule also came in with a Ki on Genome polyprotein [12] of 7.67 µM. Further, the remaining at 20 h in [13] was determined as 95%.
